Compound activity: PubChem BioAssay, several laboratories
The entries come from a sample that favours hits as a whole.
UPR CHOP act – activators of apoptotic arm of unfolded protein response (CHOP); hit rate 0.34% among 330,000; CHO-CHOP luciferase reporter, UPR activation, luminescence; percent of tunicamycin response over DMSO baseline; AID 449763; activation, % at 10 µM;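 active means at 10 µM dose, activation of 40% or more, normalized to positive control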;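 further: 100% = tunicamycin at 10 µg/mL and 0% = DMSO alone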
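Assay system: CHO-CHOP cells, stable luciferase reporter of PERK-eIF2a-CHOP signalling / Buffer or medium: F12 plus 10% serum / Compound dosing: one dose, 10 µM in 0.5% DMSO / Times: 6 h compound treatment, 37 °C / Technique: luciferase luminescence / Read-out: % reporter activation, DMSO baseline versus tunicamycin full activation / Benchmarks: tunicamycin and DMSO controls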
Fh CTSL1 inh – cathepsin L1 inhibition, PFM18AAP counter-screen. inhibition, % at 5.96 µM. recombinant F. hepatica cathepsin L1, Z-Leu-Arg-MCA fluorescence. hit rate 0.49% among 300,000;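 active means inhibition above the mean of all tested compounds plus 3 SD, set per screening campaign, cut at about 17% in these data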;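 further: 0% = plate median of test compound wells and 100% = 1 µM Z-Phe-Ala-diazomethylketone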
UCH37 inh – inhibitors of human deubiquitinating enzyme UCH37; Q9Y5K5; purified proteasome/UCH37, Ub-AMC cleavage fluorescence; inhibition, % (no concentration beside the values); hit rate 0.33% among 330,000; AID 588478;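 active means mean inhibition over replicate wells above about 20%, limit read from the data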;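 further: 0% = compound-free wells with enzyme and 100% = wells lacking proteasome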
Target sequence (Q9Y5K5 whole entry, looked up): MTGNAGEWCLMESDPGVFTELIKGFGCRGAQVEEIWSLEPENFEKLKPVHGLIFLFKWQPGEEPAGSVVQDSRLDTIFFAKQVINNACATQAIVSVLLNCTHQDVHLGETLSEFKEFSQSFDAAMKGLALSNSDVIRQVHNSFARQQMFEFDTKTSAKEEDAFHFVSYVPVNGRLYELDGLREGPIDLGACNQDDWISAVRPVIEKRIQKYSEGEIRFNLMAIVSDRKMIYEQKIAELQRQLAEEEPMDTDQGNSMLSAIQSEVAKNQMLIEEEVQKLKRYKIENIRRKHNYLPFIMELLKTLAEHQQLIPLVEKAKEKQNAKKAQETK
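Material: human UCH37 enzyme supplied as purified proteasome complex. Measure: % inhibition of Ub-AMC cleavage fluorescence. Medium: pH 7.4 Tris-HCl (50 mM) with ovalbumin, ATP-MgCl2, DTT. Times: 30 min preincubation with enzyme, 25 min cleavage at room temperature. Detection: AMC fluorescence intensity at 355/460 nm.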
XBP1 UPR activ – activators of adaptive arm of unfolded protein response (XBP1) | AID 463104 | hit rate 0.33% among 330,000 | CHO-XBP1 luciferase reporter, IRE1-XBP1 UPR activation, luminescence; percent of tunicamycin response, DMSO as zero | activation, % at 20 µM;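 active means versus positive control, 20 µM dose yields 30% or more activation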;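 further: 100% = tunicamycin at 10 µg/mL and 0% = DMSO only wells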
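Test system: CHO-XBP1 luciferase reporter cells | Buffer or medium: Serum-containing F12 medium, 10% FBS | Schedule: 6 h compound exposure at 37 °C, 5% CO2 | Detection: Steady-Glo luciferase glow luminescence, 10 min after reagent addition | Read-out basis: Activation, % of tunicamycin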
CHOP inh – inhibitors of CHOP induction in ER stress response. CHO-K1 CHOP-promoter luciferase, tunicamycin-induced, 15-18 h. inhibition, % at 10 µM. hit rate 3.8% among 220,000. AID 2732;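 active means compounds that reduced the stress-induced luciferase reporter signal by more than about 70% of percent inhibition, limit read from the data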;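 further: 0% = tunicamycin plus vehicle and 100% = wells without tunicamycin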
Active calls of the source: *.

Screening Cc1cc(C(=O)N2CCc3c([nH]c4ccccc34)C2c2cccc(Cl)c2)nn1C (stereo not drawn) returned UPR CHOP act 2.9, Fh CTSL1 inh 1.7, UCH37 inh -2.3, XBP1 UPR activ -1.6 and CHOP inh 92.5*.
Screening C=CCN(CC=C)Cc1c(C)[nH]c2ccc(C(=O)OCC)cc2c1=O returned UPR CHOP act -1.5, Fh CTSL1 inh 20.1*, UCH37 inh -15.3, XBP1 UPR activ 3.2 and CHOP inh 7.0.
Screening N#Cc1cc(-c2ccccc2)nc(Oc2ccc(Cl)cc2)n1 returned UPR CHOP act 4.3, Fh CTSL1 inh 3.5, UCH37 inh 2.1, XBP1 UPR activ 9.6 and CHOP inh 71.2*.
CON=CC(C(C)=O)C(=O)Nc1ccc(Cl)cc1Cl (stereo not drawn) was read as UCH37 inh -1.3.
For OCCN(CC(O)Cn1ccc2ccccc21)CC(O)Cn1ccc2ccccc21 (stereo not drawn) the results were UPR CHOP act -0.7, Fh CTSL1 inh 8.0, UCH37 inh 4.4, XBP1 UPR activ -0.3 and CHOP inh 13.5.
For C=C(C)C1CCC(C)=C1CC(C)(C)/C=N\n1cnnc1 (stereo not drawn) the results were UPR CHOP act -1.7, Fh CTSL1 inh 8.7, XBP1 UPR activ -1.1 and CHOP inh 30.4.
`COC(=O)N/N=C/c1ccc(-c2cc(Cl)ccc2Cl)o1` gave UPR CHOP act -0.2, Fh CTSL1 inh -2.1, XBP1 UPR activ -1.9 and CHOP inh -31.8.
For CCOc1cc(C=NNc2nn3cnnc3c3ccccc23)ccc1O the results were UCH37 inh 11.1.
Cc1ccc(S(=O)(=O)N2CCN(c3nc4ccccc4nc3-n3nc(C)cc3C)CC2)cc1 was read as UPR CHOP act 2.9, Fh CTSL1 inh 1.7, UCH37 inh -13.4, XBP1 UPR activ 1.2 and CHOP inh 73.2*.
For COc1ccc(-c2nnc(N3CCOCC3)c3ccccc23)cc1 the results were UPR CHOP act -1.3, Fh CTSL1 inh 19.1*, UCH37 inh -0.6 and XBP1 UPR activ -5.8.
For COc1ccccc1C(=O)NC(=S)/C=C1/N(C)c2ccccc2C1(C)C the results were UPR CHOP act 4.9, Fh CTSL1 inh 18.6*, UCH37 inh 3.6, XBP1 UPR activ 1.3 and CHOP inh 73.4*.
For CC1CCN(Cc2c(C(=O)NN=Cc3cccc(Cl)c3)nnn2-c2nonc2N)CC1 the results were UCH37 inh 4.4.
Screening Cc1ccc(C(=O)N/N=C/c2ccc([N+](=O)[O-])s2)cc1 returned UPR CHOP act -8.9, Fh CTSL1 inh 3.0, XBP1 UPR activ -10.8 and CHOP inh 70.5*.
Screening COc1ccc(-c2cc(C(F)(F)F)nc(NC3CCCC3)n2)cc1OC returned UPR CHOP act 1.7, Fh CTSL1 inh -1.2, UCH37 inh -44.2, XBP1 UPR activ 7.3 and CHOP inh 73.5*.
Screening COc1ccc(S(=O)(=O)NN=Cc2ccccc2F)cc1 returned UCH37 inh 2.1.
For CCCOc1ccc(Cl)cc1/C=C1/C(=O)ON=C1C the results were UPR CHOP act 1.4, Fh CTSL1 inh -6.7, UCH37 inh 4.5 and XBP1 UPR activ -7.6.
NC1=NC[C@H](CC2CCCCC2)N1CCc1cc(C(F)(F)F)cc(C(F)(F)F)c1 was read as UPR CHOP act -0.1, Fh CTSL1 inh 1.6, UCH37 inh 0.3, XBP1 UPR activ 2.2 and CHOP inh 94.4*.
`Cc1ccc(C)c(OCC(O)CN2CCC(CN3C(=O)c4cccc5cccc(c45)C3=O)CC2)c1` (stereo not drawn) gave UPR CHOP act 2.7, Fh CTSL1 inh 0.4, UCH37 inh -36.4, XBP1 UPR activ -3.4 and CHOP inh 75.5*.
For CCc1ccc(OCCCOc2ccc(C=O)cc2)cc1 the results were UPR CHOP act -0.4, Fh CTSL1 inh 1.4, UCH37 inh 7.0, XBP1 UPR activ 0.4 and CHOP inh 72.5*.
For COc1ccc(C(=O)CC(Nc2ccc([N+](=O)[O-])cc2)c2ccc(OC)cc2)cc1 (stereo not drawn) the results were UPR CHOP act -1.6, Fh CTSL1 inh 1.6, UCH37 inh 4.0, XBP1 UPR activ -4.4 and CHOP inh 34.8.
Screening Cc1nc(C(=NO)C(N)=O)cs1 returned UCH37 inh 1.9.
`COc1cc(C=NNc2ccccn2)cc(OC)c1O` gave UCH37 inh 11.5.
CCC(C)[C@H](NC(=O)[C@@H]1CSC2c3ccccc3C(=O)N21)C(=O)NCc1ccco1 (stereo partly drawn) was read as UPR CHOP act 0.5, Fh CTSL1 inh 80.6*, UCH37 inh 0.9 and XBP1 UPR activ 0.7.
`COc1ccc(NC(=O)c2nc[nH]c2C(=O)N[C@@H](C)C(=O)OC(C)(C)C)cc1` gave UPR CHOP act -2.0, Fh CTSL1 inh 1.5, UCH37 inh 1.8, XBP1 UPR activ -1.3 and CHOP inh 24.7.
C=C(C)C1CC=C(C)C(=NNC(=O)CCC(=O)Nc2ccccc2Cl)C1 (stereo not drawn) was read as UCH37 inh 3.8.
`O=c1c(C=NO)coc2ccc3ccccc3c12` gave UCH37 inh -0.1.
For O=C1/C(=C\c2ccncc2)CCc2ccccc21 the results were UPR CHOP act 1.1, Fh CTSL1 inh 0.3, UCH37 inh 2.1 and XBP1 UPR activ 0.3.
For COc1ccc(-c2nn(-c3ccccc3)cc2C=NNC(=S)NC(C)C)cc1OC the results were UCH37 inh -0.8.
CC(=O)c1c(C)[nH]c(C(=O)COc2cc(C)ccc2C(C)C)c1C was read as UPR CHOP act 3.7, Fh CTSL1 inh 3.6, UCH37 inh -2.5, XBP1 UPR activ -4.3 and CHOP inh 83.2*.
Screening CC1CC(C)CN(CCOc2ccccc2-c2ccccc2)C1 (stereo not drawn) returned UPR CHOP act 1.6, Fh CTSL1 inh 0.3, UCH37 inh 0.9, XBP1 UPR activ 0.5 and CHOP inh 92.6*.
`CCC(SC1=NCCS1)C(=O)Nc1nnc(-c2ccccc2OC)s1` (stereo not drawn) gave UPR CHOP act 2.1, Fh CTSL1 inh -0.7, UCH37 inh 1.6, XBP1 UPR activ 2.3 and CHOP inh 86.2*.
CC(=O)N(CCC(c1ccccc1)c1ccco1)Cc1cccs1 (stereo not drawn) was read as UPR CHOP act 0.9, Fh CTSL1 inh 21.9*, UCH37 inh 5.4, XBP1 UPR activ -2.4 and CHOP inh -21.2.
Screening Cc1ccc(NS(=O)(=O)c2ccc(N3CCN(c4ccc(O)cc4)CC3)c([N+](=O)[O-])c2)c(C)c1 returned UPR CHOP act 0.5, Fh CTSL1 inh 5.4, UCH37 inh -16.8, XBP1 UPR activ 0.6 and CHOP inh 73.3*.
`Cn1c(=O)cc(-c2ccccc2)c2ccccc21` gave UPR CHOP act 1.1, Fh CTSL1 inh -3.8, UCH37 inh -4.4, XBP1 UPR activ 6.0 and CHOP inh 80.0*.
COc1cc(C)ccc1OCCOc1c(C)cccc1Cl was read as UPR CHOP act 3.0, Fh CTSL1 inh 4.0, UCH37 inh 1.6, XBP1 UPR activ 0.2 and CHOP inh 70.7*.
